# Laboratory results: ChEMBL document CHEMBL3621143, “Discovery of BMS-641988, a Novel Androgen Receptor Antagonist for the Treatment of Prostate Cancer” (ACS Med Chem Lett, 2015)
# Assays:
# Hepatocyte = assay: Drug metabolism in mouse hepatocytes assessed per 10^6 cells; type: ADME, cell-based
# Method in brief: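 Metabolic rate in mouse, rat, dog, monkey and human hepatocyte incubations, expressed as pmol/min/10^6 cells.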
# [1] = Fraction unbound in human plasma by equilibrium dialysis method; type: ADME, cell-free
# Method in brief: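 Plasma protein binding measured by equilibrium dialysis in mouse, rat, dog and human plasma, reported as % free.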
# Cytochrome P450 1A2 = target: T1, Cytochrome P450 1A2 (Homo sapiens, UniProt P05177); assay: Inhibition of human CYP1A2; type: ADME
# T1 sequence (P05177 whole entry): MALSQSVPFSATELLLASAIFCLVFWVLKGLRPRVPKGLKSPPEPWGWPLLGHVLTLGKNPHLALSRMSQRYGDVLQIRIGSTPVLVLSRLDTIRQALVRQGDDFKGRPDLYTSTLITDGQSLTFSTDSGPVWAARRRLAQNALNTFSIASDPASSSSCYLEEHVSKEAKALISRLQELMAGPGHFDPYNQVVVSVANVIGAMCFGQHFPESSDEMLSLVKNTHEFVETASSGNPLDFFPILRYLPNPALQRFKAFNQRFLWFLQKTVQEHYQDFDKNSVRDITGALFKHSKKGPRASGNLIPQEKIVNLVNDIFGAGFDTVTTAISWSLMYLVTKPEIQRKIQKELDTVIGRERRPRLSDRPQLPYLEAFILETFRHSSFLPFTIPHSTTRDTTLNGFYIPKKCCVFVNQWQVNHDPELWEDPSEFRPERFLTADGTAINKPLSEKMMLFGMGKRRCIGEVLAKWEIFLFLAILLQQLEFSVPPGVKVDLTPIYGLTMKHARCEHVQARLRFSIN
# Rattus norvegicus = assay: In vivo antagonist activity at androgen receptor in immature Sprague-Dawley rat prostate weight model assessed as testosterone propionate-induced weight of seminal vesicles over full body weight at 1 mg/kg, po qd administered for 4 days; type: functional; set-up: scale not given: the % may be the effect or the level left
# Method in brief: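 Immature rat prostate weight PK/PD model. Oral dosing once daily at 1 or 10 mg/kg for 4 days. Seminal vesicle weight expressed as % of full body weight, n=3, scaled so testosterone-treated control = 100% and sham = 10%.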
# [2] = AUC (0 to infinity) in dog at 2 mg/kg, po; type: ADME, organism-based, Canis lupus familiaris; set-up: dose 2 mg/kg, time infinity, route oral; conditions: in vivo
# Method in brief: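 Single IV and oral doses in mouse and rat (IV 5, PO 10 mg/kg) and dog (IV 1, PO 2 mg/kg). Half-life, clearance, AUC0-∞ (µM*h) and %F derived from the plasma profiles.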
smiles,measurement,setting,value
CCS(=O)(=O)N[C@@H]1C[C@]2(C)O[C@]1(C)[C@@H]1C(=O)N(c3ccc(C#N)c(C(F)(F)F)c3)C(=O)[C@@H]12,Drug metabolism,Hepatocyte,0 pmol/min
same,fraction unbound,[1],0.104
same,IC50,Cytochrome P450 1A2,> 40 µM
same,Activity,Rattus norvegicus,58%
same,AUC(0-inf),[2],160 µM·h
